Assay outcomes deposited in PubChem by Broad Institute.
FN deposition inh – fibronectin deposition inhibition; inhibition, % at 12.6 µM; AH1F fibroblasts, Alexa488-fibronectin deposition fluorescence, overnight; 0.086% of 350,000 active; AID 743247;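 active = mean inhibition across replicates of 30% or more, regardless of how many single replicates reach that level; inconclusive = mean under 30% yet at least half of replicates reach 30%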;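 note: positive control wells lacked labelled fibronectin entirely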
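Assay system: AH1F fibroblast monolayer, labelled fibronectin deposition. Amount: 10000 cells per well. Also added: labelled fibronectin 24 nM. Compound: single-point pinned compound. Incubation: cell attachment 1 h, compound and FN exposure overnight. Detection: fluorescence after three HBSS washes, excitation 485 nm, emission 525 nm. Read-out: inhibition of fibronectin deposition signal.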
PglD DTNB – blocks C. jejuni PglD acetyltransferase activity; purified PglD enzyme, DTNB colorimetric CoA detection; inhibition, % at 12.5 µM; 0.098% of 360,000 active; in the data active = inhibition above about 16%, passing the limit was not always enough; inconclusive = no clear call, values can overlap the other calls
Ecoli rRNA inh – selective bacterial rRNA inhibition in E. coli; E. coli WT GFP vs humanized-ribosome RFP mutants, fluorescence, 24 h; active compounds read low; DMSO median 0, no signal -100; GFP signal change (wild-type ribosome), % (test concentration not listed); 1.6% of 350,000 active;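 active = significant combined selectivity score with lowered wild-type GFP, culture density cut under 30%, mutant RFP and density less affected; inactive = any of these conditions unmet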
HIV Env fusion – HIV envelope-mediated fusion inhibition | HeLa-JRFL Env/CEM21 cell fusion, luciferase | inhibition, % at 12.3 µM | 1.1% of 360,000 active | AID 651610;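 active = mean replicate inhibition score of at least 50 and every replicate individually at or above 50; inconclusive = only one of the two criteria met; inactive = mean below 50 and not all replicates reaching 50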;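 note: 0% = plate neutral controls and 100% = maraviroc near 300 nM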
DENV2 CPE – protects cells from dengue virus 2 cytopathic effect; 1.7% of 350,000 active; DENV2-infected cells, cytopathic effect rescue, plate reader; CPE inhibition, % at 9.99 µM; in the data active = CPE inhibition above about 20%, passing the limit was not always enough; inconclusive = no clear call, values can overlap the other calls; tested in BHK-21 cells;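 note: 0% = median of neutral control wells and 100% = median of positive control wells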
PGC1a acetyl inh – PGC1a acetylation modulation, inhibitor mode; 0.17% of 350,000 active; AID 651687; U2OS PGC1a acetylation, AlphaScreen anti-acetyl-lysine; with virally co-expressed GCN5 acetyltransferase; inhibition, % at 15.6 µM;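 active = every replicate shows inhibition of at least 40%; inconclusive = mean inhibition at least 40% but some replicate below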;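 note: 0% = neutral control wells and 100% = positive control wells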
Starred values were filed as active, the others as inactive; i = inactive; ? = inconclusive; . = no result given; [ ] = remark or other dose. Shown are actives, neighbours in structure and some others; about 3.5% of the full set was active somewhere.

SMILES	FN deposition inh	PglD DTNB	Ecoli rRNA inh	HIV Env fusion	DENV2 CPE	PGC1a acetyl inh
CCOC(=O)CSc1n[nH]c(=S)s1	-3.1	.	0.0	-1.0	4.3	.
NC(=O)[C@@H]1CC2(CC(c3cccc(NC(=O)COc4ccc(Cl)cc4)c3)=NO2)CN1C(=O)COc1ccc(Cl)cc1 (stereo not given in full)	11.8	3.0	-0.1	18.9	?	3.3
CCC(=O)N1C[C@H](C)[C@@H](OC)CN(C)C(=O)c2ccc(NC(=O)c3ccccc3)cc2OC[C@H]1C	4.2	0.0	-2.0	-2.3[16.7 µM]	-1.2	6.8
C[C@@H]1CN([C@H](C)CO)C(=O)c2cccc(N(C)C)c2O[C@H]1CN(C)Cc1ccc(C(=O)O)cc1	.	0.3	2.3	-1.6[16.7 µM]	11.4	-17.6
C[C@H](CO)N1C[C@H](C)[C@H](CN(C)Cc2ccccc2)Oc2ncc(C#CCc3ccccc3)cc2C1=O	.	.	-41.0	.	8.6	2.2
COc1ccc(C(=O)Nc2ccc(Nc3ccccc3)cc2)cc1[N+](=O)[O-]	2.9	-7.3	-15.2*	-24.6	39.8*	6.5
O=C(NCCN1CCCC1)[C@@H]1N[C@@H]2c3ccc(C4=CCCCC4)c(=O)n3C[C@@H]2[C@H]1CO	.	-0.8	1.8	.	7.9	-11.1
O=C(NCc1cccnc1)/C(=C\c1ccc(-c2ccc(Cl)c(Cl)c2)o1)S(=O)(=O)c1ccccc1	31.2*	-7.7	-21.4	i	2.9	59.2*
COc1ccc2c3c([nH]c2c1)[C@@H](CO)N(C(=O)c1ccncc1)CC31CN(C(=O)NC(C)C)C1	.	.	5.3	.	.	.
Cc1cc(OC(C)C(=O)NC2CC(C)(C)NC(C)(C)C2)c2c(C)c(C)c(=O)oc2c1 (stereo not given)	.	-2.8	14.8	-0.7	45.0*	-20.0
C[C@H]1CN([C@@H](C)CO)C(=O)c2cc(/C=C/c3ccccc3)cnc2O[C@H]1CN(C)S(=O)(=O)c1cccs1	.	2.6	-8.9	10.7[16.7 µM]	0.8	0.2
Cc1ccc(S(=O)(=O)Nc2ccc3c(c2)C(=O)N([C@H](C)CO)C[C@@H](C)[C@H](CN(C)CC2CC2)O3)cc1	-6.5	0.4	1.4	.	-2.1	-5.4
Cc1noc(C)c1S(=O)(=O)Nc1ccc2c(c1)C(=O)N([C@@H](C)CO)C[C@@H](C)[C@H](CN(C)S(=O)(=O)c1cccs1)OCCCC[C@@H](C)O2	1.6	2.5	-2.0	-11.6[16.7 µM]	-0.2	1.0
Cc1ccccc1-n1c(-c2ccc3ccccc3n2)n[nH]c1=S	-13.8	4.4	-32.6*	-0.5	15.7	.
CCOC(=O)C(Cc1ccc(O)c([N+](=O)[O-])c1)N1C(=O)c2ccccc2C1=O (stereo not given)	1.7	.	-25.4*	20.4	-8.6	.
CO[C@@H]1CN(C)C(=O)c2ccc(NC(C)=O)cc2OC[C@@H](C)N(CC2CCCCC2)C[C@@H]1C	-15.4	-1.2	0.6	.	0.1	5.2
Cc1ccc(C)c(OCCC(=O)Nc2cccc(S(=O)(=O)NC3=NCCCCC3)c2)c1	-3.1	2.9	-21.9*	9.9	-1.3	.
COc1ccccc1C(=O)Nc1cccc(NC(=O)c2ccccc2C)c1	-4.3	0.1	-34.5*	-2.0	-0.7	8.3
CC(C)NC(=O)Nc1ccc2c(c1)C(=O)N([C@H](C)CO)C[C@@H](C)[C@@H](CN(C)C(=O)Nc1ccc(C(F)(F)F)cc1)OCCCC[C@@H](C)O2	.	-1.6	1.8	72.0*[16.7 µM]	1.2	-22.1
CC(C)(C)c1ccc(Cn2nnc3c(=O)[nH]c(C4CCN(C(=O)Cc5cccs5)CC4)nc32)cc1	-0.7	-3.9	.	72.3*	.	-17.8
Cc1cccc2sc(N(CCCN(C)C)C(=O)c3sc4ccccc4c3Cl)nc12	10.5	-1.9	.	-17.0	.	1.8
COc1ccc(NC(=O)Nc2ccc3c(c2)C(=O)N([C@@H](C)CO)C[C@@H](C)[C@@H](CN(C)C(=O)Nc2ccc(OC)cc2)OCCCC[C@@H](C)O3)cc1	-12.0	1.7	-3.9	-33.0[16.7 µM]	16.5	-8.6
O=C(C[C@H]1C=C[C@H](NS(=O)(=O)c2ccccc2)[C@H](CO)O1)N1CCC(Cc2ccccc2)CC1	.	.	-2.4	.	96.3*	-8.3
COc1ccc(NC(=O)N(C)C[C@@H]2Oc3ccc(NS(=O)(=O)c4ccccc4)cc3CC(=O)N([C@H](C)CO)C[C@@H]2C)cc1	.	.	1.8	-12.7[16.7 µM]	39.0*	3.2
NC(Cc1ccc(C(F)(F)F)cc1)c1csc(NC(=O)NCCc2ccccc2)n1 (stereo not given)	4.4	-2.9	-59.5	65.8*	-6.7	6.5
SMILES	FN deposition inh	PglD DTNB	Ecoli rRNA inh	HIV Env fusion	DENV2 CPE	PGC1a acetyl inh
OC(c1ccccc1)(c1ccccc1)C1CCN(CCCOc2cccc(F)c2)CC1	7.6	.	-52.7	9.7	56.4*	.
C[C@@H]1CN([C@@H](C)CO)C(=O)c2cc(N(C)C)ccc2O[C@@H](C)CCCCO[C@H]1CN(C)S(C)(=O)=O	.	-0.5	-2.3	13.8[16.7 µM]	9.8	14.6
C[C@H]1CN([C@@H](C)CO)C(=O)Cc2cc(NS(=O)(=O)c3ccccc3)ccc2O[C@@H]1CN(C)C(=O)Nc1ccccc1	.	2.3	4.5	-17.4[16.7 µM]	23.2*	8.7
Cc1ccc(-n2ccnc(SCC(=O)NC3CCCC3)c2=O)cc1Cl	-6.1	0.3	2.6	11.5	-5.1	.
CN(C)C(=O)C[C@H]1CC[C@@H]2[C@@H](COc3ccc(NC(=O)C4CCOCC4)cc3C(=O)N2C)O1	-33.6	-3.8	9.8	-23.6[16.7 µM]	-8.2	2.1
Cc1noc(C)c1S(=O)(=O)N(C)C[C@H]1Oc2ccc(NC(=O)Nc3ccc(F)cc3)cc2CC(=O)N([C@@H](C)CO)C[C@H]1C	.	5.1	-2.5	45.8[16.7 µM]	5.7	-9.2
CC1=CC(C)(C)Nc2ccccc21	.	3.2	-0.1	.	28.1*	4.8
COCC(=O)N1C[C@H]2[C@@H](c3ccccc31)[C@@H](CO)N2Cc1ccccc1F	.	3.0	1.6	.	-6.2	5.6
CN(C)Cc1c(O)ccc2c(=O)c(-c3ccccc3)c(C(F)(F)F)oc12	-7.2	0.5	-32.0*	-13.0	4.3	.
CCCC(=O)Nc1ccc2c(c1)C(=O)N(C)C[C@@H](OC)[C@H](C)CN(Cc1ccc(F)cc1)[C@@H](C)CO2	-3.4	.	-5.1	.	.	13.5
Cc1cc(C(=O)N/N=C/c2ccc(-c3cccc(Cl)c3)o2)n[nH]1	-0.4	0.8	-23.1*	-6.2	3.0	.
CN(CCOc1ccc(-c2ccn(S(=O)(=O)c3ccc(Cl)cc3)n2)cc1)c1ccccn1	-5.6	0.9	.	60.0*	.	-13.4
Cc1ccc(S(=O)(=O)Nc2ccc3c(c2)CC(=O)N([C@@H](C)CO)C[C@@H](C)[C@@H](CN(C)S(=O)(=O)c2ccc(C)cc2)O3)cc1	.	0.2	-1.2	19.0[16.7 µM]	-9.3	-18.2
C[C@H](C(=O)N(C)C[C@H]1OCc2ccccc2-c2c(n(C)c3ccccc23)C(=O)N([C@@H](C)CO)C[C@@H]1C)c1ccccc1	2.1	.	-8.8	.	-6.9	6.9
C[C@H](CO)N1C[C@H](C)[C@@H](CN(C)C(=O)Nc2ccc(F)cc2)Oc2ncc(C#Cc3ccc(F)cc3)cc2C1=O	-3.3	-3.7	-3.9	-5.5[16.7 µM]	3.9	-11.8
COc1ccccc1C(=O)Nc1ccc2ccccc2c1	2.9	.	-32.7*	-409.6	-5.6	.
COC(=O)c1c(NC(=O)COc2ccc(Cl)cc2)sc2c1CC(C)(C)NC2(C)C	.	-1.9	6.9	57.3*	-4.1	.
CCCc1cc(=O)oc2c(C)c(OC3CCCCC3=O)ccc12 (stereo not given)	1.9	-2.0	2.7	32.5	25.6*	.
